Out of some 360,000 compounds screened, about 770 (0.21%) were called active.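 The calls were made as follows: active = inhibition at least 30% at 10 µM, raw YFP signal under a set limit, fluorescence ratio 0.5 to 1.5; inactive = the rest.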 The full list was thinned out, with actives kept by preference.
These compounds were tested against Sentrin-specific protease 1 (Homo sapiens) (UniProt Q9P0U3) (assay: human SENP1 catalytic domain inhibitors, primary screen, biochemical, FRET, uHTS (AID 624204;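 also: 0% = enzyme with DMSO and 100% = no enzyme wells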)). Settings: recombinant SENP1 catalytic domain, CyPet-SUMO1-YPet FRET cleavage; at 10 µM; active compounds read high.
Sequence of Sentrin-specific protease 1 (Homo sapiens) (Q9P0U3 419-644 limits assumed): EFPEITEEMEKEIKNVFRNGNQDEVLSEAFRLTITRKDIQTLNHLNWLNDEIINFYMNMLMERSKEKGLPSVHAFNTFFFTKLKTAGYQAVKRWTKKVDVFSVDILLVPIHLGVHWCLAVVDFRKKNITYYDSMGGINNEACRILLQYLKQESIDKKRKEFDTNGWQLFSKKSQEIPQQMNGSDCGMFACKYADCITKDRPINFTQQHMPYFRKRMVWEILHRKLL
How it was run: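 Assay system – human recombinant His6-tagged SENP1 catalytic domain enzyme · Input – SENP1 enzyme, 20 pM final · Buffer or medium – Tris pH 8 buffer plus EDTA, NaCl, BME, BSA, NP40, catalase · Schedule – 50 min reaction at room temperature · Technique – FRET read of cyan and yellow fluorescence · Control set – no-enzyme wells low, DMSO-plus-enzyme wells high control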

inhibition, active:
CCOc1cc(/C=C2\SC(N3CCCCC3)=NC2=O)ccc1O 56.6%, O=C1CC[C@@H]2CC3(C[C@@H]4CCN1[C@H]24)Nc1cc([N+](=O)[O-])ccc1NC3=NC1CCCCC1 (some centres undefined) 51%, O=[N+]([O-])c1ccc(N=NNc2ccc([N+](=O)[O-])cc2)cc1 67.8%, CCN(CC)S(=O)(=O)c1cc([N+](=O)[O-])ccc1N=Nc1c(O)n(C)c2ccccc12 38.9%, c1coc(-c2nc3nc4ccccc4n3nc2-c2ccco2)c1 86.8%, O=C(CCN1C(=O)/C(=C/c2cccs2)SC1=S)NNC(=O)c1cccc(O)c1 72.7%, Cc1ccc(C(=O)N/N=C\c2cc(Br)c(Br)o2)cn1 41.1%, COC(=O)N/N=C/c1c[n+]([O-])c2ccccc2[n+]1[O-] 58.5%

inhibition, inactive:
O=C(O)CCCC(=O)N1N=C(c2ccco2)CC1c1ccco1 (centres undefined) 0.794%, CC1CCN(C2=NC(=O)/C(=C/c3cn[nH]c3-c3ccccc3)S2)CC1 -1.05%, Cc1cccc(C)c1NC(=O)C(c1cccc2ccccc12)n1c(=O)c(-c2ccco2)nc2ccccc21 (centres undefined) -49.2%, O=C1C2C3C=CC(C4CC34)C2C(=O)N1/N=C/c1ccc(-c2ccccc2[N+](=O)[O-])o1 (centres undefined) -25.8%, COC(=O)C(C)N=Cc1ccccc1 (centres undefined) 3.52%, CCn1nc(C(=O)NNC(=O)C2CSC3(C)CCC(=O)N23)c2ccccc2c1=O (centres undefined) 1.35%, COc1ccc(CC2c3cc(OC)c(OC)cc3CC[N+]2(C)CCC(=O)OCCCCCOC(=O)CC[N+]2(C)CCc3cc(OC)c(OC)cc3C2Cc2ccc(OC)c(OC)c2)cc1OC (centres undefined) -1.31%, CCCNC(=O)c1cc(C2CCCCN2S(=O)(=O)c2ccc(C#N)cc2)on1 (centres undefined) 2.5%, O=C(CC1CCCCC1)NCc1ccc(F)cc1 1.88%, O=C(COc1ccc(/C=N/NS(=O)(=O)c2ccccc2)cc1)NCCc1ccccc1 3.48%, COc1ccc2oc(C(=O)OCC(=O)N(CC(C)C)c3c(N)n(Cc4ccccc4)c(=O)[nH]c3=O)c(C)c2c1 -9.9%, Cc1ccc(Cn2nnc3c(=O)[nH]c(C4CCN(S(=O)(=O)/C=C/c5ccccc5)CC4)nc32)cc1 -2.14%, Fc1cccc(Cc2c(-c3ccc(Cl)cc3)nc3ccc(Cl)cn23)c1 9.99%, COC1C(CO)OC(n2cnc3c(=S)nc(N)[nH]c32)C1O (centres undefined) 0.119%, CC(C)Oc1ccc(C(CC(=O)N2CCOCC2)C(C)C)cc1 (centres undefined) 1.52%, O=C(Nc1ccc(F)cc1F)N1CCCN(CCOc2ccccc2)CC1 -1.95%, O=C(Cn1cnc2ccccc21)Nc1ccccc1-c1ccccc1 2.05%, Cc1ccc(NC(=O)Cn2c(=O)n(CCC(=O)NC3CCN(Cc4ccccc4)CC3)c(=O)c3ccccc32)cc1 2.04%, O=C(C[C@H]1C[C@H]2c3cc(NS(=O)(=O)c4ccc(F)cc4)ccc3O[C@H]2[C@H](CO)O1)NCc1cc(F)ccc1F -0.578%, CCCCn1nnnc1NCc1cc(OC)c(OC)c(OC)c1 1.02%, COc1ccc(/C=C(\NC(=O)c2ccc(OCC(C)C)cc2)C(=O)OCc2ccco2)cc1 -2.88%, O=C(CNC(=O)c1ccc(Cl)cc1Cl)NCC(=O)Nc1ccccc1N1CCOCC1 4.8%, N#CCC(=O)NC1CCC(CC2CCC(NC(=O)CC#N)CC2)CC1 (centres undefined) -0.386%, CCOc1ccc(-c2c(C)n([O-])c3c([n+]2=O)CCCC3)cc1 0.993%, C[C@H](C(=O)CC(=O)OC(C)(C)C)[C@H](O)c1ccc(C(F)(F)F)cc1 0.388%, Cc1cccc(Nc2nnc(SCC(=O)c3c(N)n(C4CC4)c(=O)[nH]c3=O)s2)c1C 1.61%, COc1ccc(-n2nc(C(=O)NCC(=O)N3CCCCCC3)c3ccccc3c2=O)cc1Cl -0.802%, COC(=O)CNC(=O)C(CCSC)NC(C)=O (centres undefined) 2.78%, N#Cc1ccc(C(c2ccc(C#N)cc2)n2cncn2)cc1 -1.95%, CNC(=O)C[C@H]1C(=O)N(c2ccc(OC)cc2)C[C@@H]1Cc1ccccc1 3.98%, CCc1nc2ccc(C(=O)Nc3cc(-c4ccccc4)ccc3OC)cn2c1N(CC)CC(=O)N(C)C -1.8%, COCC1CCN(C(=O)C2CCC(=O)N(Cc3cccc(C(F)(F)F)c3)C2)CC1 (centres undefined) 2.83%, CN(C)CCN(Cc1ccccc1)S(=O)(=O)c1csc(C(N)=O)c1 3.33%, CC(CC(=O)C1C(C)C=CCC1(C)C)NNC(N)=O (centres undefined) 1.56%, Nn1c(Cc2cccc3ccccc23)nnc1SCC(=O)N1CC(=O)Nc2ccccc21 3.32%, CC(C)c1cc(C(=O)N/N=C/c2ccoc2)c(O)c(C(C)C)c1 1.94%, Cc1ncc(CO)c(/C=N/NC(=O)c2cccc(S(=O)(=O)N3CCCC3)c2)c1O -24.8%, O=C(O)c1cc(S(=O)(=O)N2CCCCCC2)c(Cl)cc1Cl -0.414%, O=C(O)c1cc2ccccc2c(=O)s1 2.49%, Cc1ccc(F)c(NC(=O)CCc2ccccc2)c1 -0.0761%, Cc1ccc(CN2CCN(Cc3cccc(C)n3)CC2CCO)cc1 (centres undefined) -3.82%, CCOc1ccc(N(CC(=O)Nc2cccc(OC)c2)S(C)(=O)=O)cc1 -0.216%, Cc1c(CN2CCC(n3nccc3NC(=O)CCc3ccccc3)CC2)cnn1C 2.13%, O=C1/C(=C\c2ccc(O)cc2)CCC1CNc1ccc(Cl)cc1 (centres undefined) -58.8%, CCC1OC(c2ccc([N+](=O)[O-])cc2)=Nc2ccccc21 (centres undefined) -7.92%, Cc1ccc(S(=O)(=O)n2cccc2CO)cc1 -0.0494%, CN(C)C(=O)c1cccc(-c2cnc3c(NC=O)cc(-c4ccc(C(=O)N5CCOCC5)cc4)cn23)c1 -29.9%, CCN(CC)c1ccc(S(=O)(=O)N2CCOCC2)cc1NC(=O)CSc1cccc[n+]1[O-] 3.85%, COc1ccc(C(=O)OC(C)C(=O)NC2CCCC2)cc1S(=O)(=O)N1CCOCC1 (centres undefined) 2.06%, CNCC[C@H](Oc1ccc(C(F)(F)F)cc1)c1ccccc1 -0.124%, CCOc1cc(/C=C2\C(=N)N3N=C(C)SC3=NC2=O)ccc1OCCOc1ccccc1 -3.15%
